According to ChEMBL document CHEMBL1122828, “Resolution and absolute configuration of the potent dopamine agonist N,N-diethyl-N'-[(3 alpha, 4a alpha, 10a beta)-1,2,3,4,4a,5,10,10a- -octahydro-6-hydroxy-1-propyl-3-benzo[g]quinolinyl]sulfamide” (J Med Chem, 1985):

What was measured:
[1] = target: T1, Adrenergic receptor alpha-1 (Rattus norvegicus, UniProt P15823+P23944+P43140); test: In vitro inhibitory activity was evaluated against,[3H]WB 4101 whole rat brain alpha 1-adrenoceptor
T1 sequence (P15823 whole entry): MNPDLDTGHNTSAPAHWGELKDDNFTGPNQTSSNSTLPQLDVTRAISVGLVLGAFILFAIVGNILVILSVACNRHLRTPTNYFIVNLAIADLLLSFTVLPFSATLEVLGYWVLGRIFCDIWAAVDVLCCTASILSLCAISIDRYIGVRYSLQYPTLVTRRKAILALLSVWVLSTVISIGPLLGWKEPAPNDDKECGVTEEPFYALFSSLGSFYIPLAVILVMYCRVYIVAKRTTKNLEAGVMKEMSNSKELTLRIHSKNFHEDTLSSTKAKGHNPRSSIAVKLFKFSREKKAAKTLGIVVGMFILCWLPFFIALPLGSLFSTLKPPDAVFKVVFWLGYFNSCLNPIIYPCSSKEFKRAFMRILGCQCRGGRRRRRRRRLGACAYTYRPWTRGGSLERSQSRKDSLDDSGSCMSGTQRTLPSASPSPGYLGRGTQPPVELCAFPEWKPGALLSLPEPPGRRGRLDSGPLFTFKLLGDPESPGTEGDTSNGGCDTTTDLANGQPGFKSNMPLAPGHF
T1 sequence (P23944 whole entry): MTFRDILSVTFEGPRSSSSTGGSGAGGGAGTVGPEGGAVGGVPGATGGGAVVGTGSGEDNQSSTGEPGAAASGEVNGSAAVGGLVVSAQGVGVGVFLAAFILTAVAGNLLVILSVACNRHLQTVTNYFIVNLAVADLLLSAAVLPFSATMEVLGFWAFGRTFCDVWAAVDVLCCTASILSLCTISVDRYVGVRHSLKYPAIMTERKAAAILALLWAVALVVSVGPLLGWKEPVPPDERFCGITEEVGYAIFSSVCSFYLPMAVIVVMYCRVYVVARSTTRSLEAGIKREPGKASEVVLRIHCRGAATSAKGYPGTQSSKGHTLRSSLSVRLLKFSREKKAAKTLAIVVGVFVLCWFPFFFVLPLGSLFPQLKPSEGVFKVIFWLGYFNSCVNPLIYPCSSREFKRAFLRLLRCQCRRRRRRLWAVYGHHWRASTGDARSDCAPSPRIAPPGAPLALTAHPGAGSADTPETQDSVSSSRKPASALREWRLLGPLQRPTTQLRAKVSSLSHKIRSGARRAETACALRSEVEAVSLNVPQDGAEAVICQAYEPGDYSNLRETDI
T1 sequence (P43140 whole entry): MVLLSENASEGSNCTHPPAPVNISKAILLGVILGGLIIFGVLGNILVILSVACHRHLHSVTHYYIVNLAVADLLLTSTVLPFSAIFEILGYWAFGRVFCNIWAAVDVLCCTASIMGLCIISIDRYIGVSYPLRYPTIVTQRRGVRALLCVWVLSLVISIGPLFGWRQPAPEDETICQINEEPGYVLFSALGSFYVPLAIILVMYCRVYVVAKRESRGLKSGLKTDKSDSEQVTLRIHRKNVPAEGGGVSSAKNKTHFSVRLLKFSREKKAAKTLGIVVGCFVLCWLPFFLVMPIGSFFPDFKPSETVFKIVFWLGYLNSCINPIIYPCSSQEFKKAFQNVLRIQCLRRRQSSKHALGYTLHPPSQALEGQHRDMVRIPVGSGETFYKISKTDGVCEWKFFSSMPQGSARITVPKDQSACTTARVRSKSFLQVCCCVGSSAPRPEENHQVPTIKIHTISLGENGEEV
Procedure, shortened: (§1)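 Radioligand displacement used brain homogenates. Four to six test concentrations were each incubated in triplicate. IC50 in nM came from weighted regression analysis.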

[2] = target: T2, Adrenergic receptor alpha-2 (Rattus norvegicus, UniProt P22086+P19328+P22909); test: In vitro inhibitory activity was evaluated against,[3H]clonidine (Clon) rat brain minus cerebellum Alpha-2 adrenergic receptor; format: tissue-based; procedure, shortened: as §1
T2 sequence (P22086 whole entry): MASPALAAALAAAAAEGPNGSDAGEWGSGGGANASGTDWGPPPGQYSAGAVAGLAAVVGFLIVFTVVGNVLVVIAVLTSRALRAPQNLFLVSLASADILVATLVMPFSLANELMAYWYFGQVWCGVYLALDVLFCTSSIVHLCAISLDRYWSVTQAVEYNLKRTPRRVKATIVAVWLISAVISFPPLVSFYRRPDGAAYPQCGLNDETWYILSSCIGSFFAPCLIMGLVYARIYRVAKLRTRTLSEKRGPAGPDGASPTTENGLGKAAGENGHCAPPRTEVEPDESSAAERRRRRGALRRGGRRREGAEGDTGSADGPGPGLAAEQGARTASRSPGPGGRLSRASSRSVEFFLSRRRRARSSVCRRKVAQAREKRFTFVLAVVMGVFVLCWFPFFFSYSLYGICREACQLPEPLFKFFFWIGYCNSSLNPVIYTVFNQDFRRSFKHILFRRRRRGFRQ
T2 sequence (P19328 whole entry): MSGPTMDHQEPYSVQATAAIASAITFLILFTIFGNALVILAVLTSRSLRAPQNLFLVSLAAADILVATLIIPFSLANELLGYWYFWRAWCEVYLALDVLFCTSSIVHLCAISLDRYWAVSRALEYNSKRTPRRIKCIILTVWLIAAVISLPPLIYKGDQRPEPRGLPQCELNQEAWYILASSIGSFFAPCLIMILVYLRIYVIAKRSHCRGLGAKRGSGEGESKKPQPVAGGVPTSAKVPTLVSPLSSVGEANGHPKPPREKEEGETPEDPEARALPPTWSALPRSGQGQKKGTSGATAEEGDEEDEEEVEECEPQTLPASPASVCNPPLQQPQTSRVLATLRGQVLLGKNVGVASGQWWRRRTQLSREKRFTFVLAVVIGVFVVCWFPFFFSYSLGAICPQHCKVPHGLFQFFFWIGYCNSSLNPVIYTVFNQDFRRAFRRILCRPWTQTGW
T2 sequence (P22909 whole entry): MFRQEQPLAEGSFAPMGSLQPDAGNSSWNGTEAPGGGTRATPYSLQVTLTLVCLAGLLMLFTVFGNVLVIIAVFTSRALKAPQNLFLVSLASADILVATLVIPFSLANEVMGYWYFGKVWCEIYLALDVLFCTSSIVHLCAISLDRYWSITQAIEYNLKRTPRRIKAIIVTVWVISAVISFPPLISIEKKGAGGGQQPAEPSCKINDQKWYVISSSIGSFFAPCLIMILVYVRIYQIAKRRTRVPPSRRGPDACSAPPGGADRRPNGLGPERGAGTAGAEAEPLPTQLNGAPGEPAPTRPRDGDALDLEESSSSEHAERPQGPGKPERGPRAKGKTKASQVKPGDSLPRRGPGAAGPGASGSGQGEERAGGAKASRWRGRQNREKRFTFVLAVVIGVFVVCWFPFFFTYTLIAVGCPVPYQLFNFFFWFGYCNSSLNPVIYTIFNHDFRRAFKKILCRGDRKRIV

[3] = target: T3, Dopamine receptor (Bos taurus, UniProt Q95136+P20288); test: In vitro inhibitory activity was evaluated against,[3H]dopamine (DA),calf caudate dopamine receptor; format: protein assay; procedure, shortened: as §1
[4] = target: T3, Dopamine receptor; test: In vitro inhibitory activity was evaluated against,[3H]spiperone calf caudate (SPC) dopamine receptor; format: protein assay; procedure, shortened: as §1
[5] = system: Rattus norvegicus; test: Compound was evaluated for the in vivo inhibition of basal prolactin for a time 4 hr after injection in male rats; format: functional
Procedure, shortened: (§2)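 Adult male SIV 50 rats were housed singly from the day before, with light from 4 a.m. to 6 p.m. They got a single sc injection and were decapitated 4 h later. Trunk blood was taken and serum pooled from 3 rats per group, with 1–3 groups per dose. Prolactin was measured by double-antibody RIA against NIH rat Prl RP-1. The dose giving a 50% fall in serum prolactin was estimated graphically.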

[6] = target: Serotonin (5-HT) receptor; test: In vitro inhibitory activity was evaluated against,[3H]serotonin (5-HT) whole rat brain serotonin receptor
[7] = target: Serotonin (5-HT) receptor; test: In vitro inhibitory activity was evaluated against,[3H]spiperone rat frontal cortex (SPFC) serotonin receptor; format: tissue-based
[8] = target: T3, Dopamine receptor; test: In vitro inhibitory activity was evaluated against [3H]dopamine (DA) calf caudate dopamine receptor; format: protein assay; procedure, shortened: as §1
[9] = target: T3, Dopamine receptor; test: In vitro inhibitory activity was evaluated against [3H]spiperone calf caudate (SPC) dopamine receptor; format: protein assay; procedure, shortened: as §1
[10] = system: Rattus norvegicus; test: Compound was evaluated for the in vivo inhibition of basal prolactin secretion for a time 4 hr after injection in male rats; format: functional; settings: read-out: ID50 (the source's name); procedure, shortened: as §2
[11] = system: Rattus norvegicus; test: Compound was evaluated for the in vivo inhibition of basal prolactin secretion for a time 30 min after injection in male rats; format: functional; settings: 0.5 h, read-out: ID50 (the source's name)
[12] = system: Rattus norvegicus; test: Compound was evaluated for the in vivo inhibition of basal prolactin secretion for a time 60 min after injection in male rats; format: functional; settings: 1 h, read-out: ID50 (the source's name)

SMILES | IC50 [1] | IC50 [2] | IC50 [3] | IC50 [4] | IC50 [8] | IC50 [9] | ID50 [5] | ED50 ([5]; Rattus norvegicus, 4 h, read-out: ID50 (the source's name)) | IC50 [6] | IC50 [7] | ED50 [10] | ED50 [11] | ED50 [12]
CCCN1CC(NS(=O)(=O)N(CC)CC)CC2Cc3c(O)cccc3CC21 (racemic) [QUINAGOLIDE] | 7.8 µM | 5.6 µM | 0.19 µM | 0.048 µM |  |  | 0.005 mg/kg |  |  |  |  |  | 
CCN(CC)S(=O)(=O)N[C@H]1C[C@@H]2c3cccc4[nH]cc(c34)C[C@H]2N(C)C1 [ETISULERGINE] | 3.3 µM | 0.48 µM | 0.12 µM | 0.025 µM |  |  |  | 0.0014 mg/kg | > 5 µM | 0.026 µM |  |  | 
CN1CCc2cccc3c2[C@H]1Cc1ccc(O)c(O)c1-3 [APOMORPHINE] | 7.75 µM |  |  |  |  |  |  |  | > 10 µM | 4.5 µM | > 10 mg/kg | 0.058 mg/kg | 0.081 mg/kg

Further lines, with some results ahead:

IC50 [1] | IC50 [2] | IC50 [3] | IC50 [4] | IC50 [8] | IC50 [9] | SMILES | ID50 [5] | ED50 ([5]; Rattus norvegicus, 4 h, read-out: ID50 (the source's name)) | IC50 [6] | IC50 [7] | ED50 [10] | ED50 [11] | ED50 [12]
> 10 µM | > 10 µM |  |  | > 100 µM | > 10 µM | CCCN1CC(NS(=O)(=O)N(CC)CC)CC2Cc3c(O)cccc3CC21 (stereo in doubt; (+)1) [QUINAGOLIDE] |  |  |  |  | > 3 mg/kg |  | 
6 µM | 7.4 µM | 0.075 µM | 0.019 µM |  |  | CCCN1CC(NS(=O)(=O)N(CC)CC)CC2Cc3c(O)cccc3CC21 (stereo in doubt; -1) [QUINAGOLIDE] | 0.0018 mg/kg |  |  |  |  |  | 
